Assay results reported in ChEMBL document CHEMBL3861959, “Synthesis and antiproliferative evaluation of novel 2-(4H-1,2,4-triazole-3-ylthio)acetamide derivatives as inducers of apoptosis in cancer cells” (Eur J Med Chem, 2016).
Calls of active or inactive are those of the source. The calls are words filed in the database; no cut-off is given here.

What was measured:
[1] = Cytotoxicity against human HL-60(TB) cells assessed as cell growth at 10^-5 M after 48 hrs by SRB assay relative to control; type: functional; details: HL-60, 48 h, read-out: Activity
Method in brief: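 NCI-60 one-dose primary screen run by the US NCI under its protocol. Single concentration of 10 µM across the 60-line human tumour panel, which includes HL-60(TB). Read-out is growth percent for each cell line. Lines reduced to about 32% growth or less are taken forward to full-panel testing over a 5-log dose range.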

[2] = Cytotoxicity against human TK10 cells assessed as cell growth at 10^-5 M after 48 hrs by SRB assay relative to control; type: functional; details: TK-10, 48 h, read-out: Activity
Method in brief: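 Single-dose NCI 60-cell-line screen run under the US NCI protocol. Compounds tested at 10 µM. Read-out is growth percent for each cell line.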

[3] = (§1) Cytotoxicity against human K562 cells assessed as decrease in cell proliferation after 48 hrs by MTT assay; type: functional, cell-based; details: K562, 48 h
Method in brief: (§2)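 MTT viability assay in A549, K562 and PC-3 cells. Media carried 10% FBS, 1% L-glutamine and penicillin/streptomycin, at 37 °C in 5% CO2. Cells seeded and left overnight, then exposed to 5–100 µM compound for 48 h. MTT added to 0.5 mg/ml final for 4 h, medium removed, and SDS buffer added. Data given as mean ± SD, analysed by ANOVA/Tukey.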

K562 [4] = test: as §1; type: functional, cell-based; method in brief: as §2
[5] = Induction of apoptosis in human K562 cells assessed as upregulation of caspase-3 levels using DEVD-pNA substrate after 72 hrs by ELISA; type: functional, cell-based
Method in brief: (§3)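 Supernatant protein measured by Bradford. 200 µg protein incubated with pNA substrate (DEVD-pNA for caspase-3) using a colorimetric kit. Data given as mean ± SD; one-way ANOVA with Tukey test, p < 0.05.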

K562 [6] = test: Induction of apoptosis in human K562 cells assessed as downregulation of Bcl-2 levels after 72 hrs by […]; type: functional, cell-based
K562 [7] = test: Disruption of mitochondrial membrane potential in human K562 cells after 72 hrs by JC1 staining-based assay; type: functional, cell-based
Method in brief: (§4)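 Cells seeded and treated with 10, 20 and 50 µM compound. Cells pelleted at 600 × g, resuspended in JC-1 dye, and incubated at 37 °C in 5% CO2 for 15 min. Green monomers mark disrupted membrane potential; orange aggregates mark intact potential.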

[8] = Induction of apoptosis in human A549 cells assessed as upregulation of caspase-3 levels using DEVD-pNA substrate by ELISA; type: functional, cell-based; method in brief: as §3
[9] = Cytotoxicity against human A549 cells assessed as decrease in cell proliferation after 48 hrs by MTT assay; type: functional, cell-based; details: A549, 48 h; method in brief: as §2
A549 [10] = test: Disruption of mitochondrial membrane potential in human A549 cells after 72 hrs by JC1 staining-based assay; type: functional, cell-based; method in brief: as §4
A549 [11] = test: Induction of apoptosis in human A549 cells assessed as downregulation of Bcl-2 levels by […]; type: functional, cell-based
[12] = Induction of apoptosis in human A549 cells assessed as upregulation of caspase-8 levels at 50 uM using IETD-pNA substrate by ELISA; type: functional, cell-based
[13] = Cytotoxicity against human PC3 cells assessed as decrease in cell proliferation after 48 hrs by MTT assay; type: functional, cell-based; details: PC-3, 48 h; method in brief: as §2
[14] = Induction of apoptosis in human PC3 cells assessed as upregulation of caspase-3 levels using DEVD-pNA substrate by ELISA; type: functional, cell-based; details: PC-3; method in brief: as §3
PC-3 [15] = test: Induction of apoptosis in human PC3 cells assessed as downregulation of Bcl-2 levels by […]; type: functional, cell-based
PC-3 [16] = test: Disruption of mitochondrial membrane potential in human PC3 cells at 10 to 50 uM after 72 hrs by JC1 staining-based assay; type: functional, cell-based; method in brief: as §4

SMILES | growth at 10 µM [1] [%] | growth at 10 µM [2] [%] | IC50 [3] [µM] | Activity (K562 [4]) | Activity [5] | Activity (K562 [6]) | Activity (K562 [7]) | Activity [8] | IC50 [9] [µM] | Activity (A549 [10]) | Activity (A549 [11]) | Activity [12] | IC50 [13] [µM] | Activity [14] | Activity (PC-3 [15]) | Activity (PC-3 [16])
CC(=O)Nc1ccc(OCc2nnc(SCC(=O)Nc3ccc(Br)cc3)n2Cc2ccccc2)cc1 | 63.8 | 87.1 | 7.71 | Dose-dependent effect | Dose-dependent effect | Dose-dependent effect | Dose-dependent effect | – | – | – | – | – | – | – | – | –
Cc1ccc(C(C)C)c(OCc2nnc(SCC(=O)Nc3ccc(Cl)cc3)n2Cc2ccccc2)c1 | 83.9 | 71.9 | – | – | – | – | – | Dose-dependent effect | 7.9 | Dose-dependent effect | Dose-dependent effect | Active | – | – | – | –
Cc1ccc(C(C)C)c(OCc2nnc(SCC(=O)Nc3ccc(S(N)(=O)=O)cc3)n2Cc2ccccc2)c1 | 68.2 | 94 | – | – | – | – | – | – | – | – | – | – | 5.96 | Dose-dependent effect | Dose-dependent effect | Active
